Assay results: ChEMBL document CHEMBL4715911, “Quest for a potent antimalarial drug lead: Synthesis and evaluation of 6,7-dimethoxyquinazoline-2,4-diamines” (Bioorg Med Chem, 2021)

Experiments:
[1] = system: Plasmodium berghei; experiment: Antimalarial activity against Plasmodium berghei NK65 infected in ICR mouse assessed as reduction in parasitemia at 58.2 mg/kg, po qd for 4 days by Diff-Quik staining based microscopic method (reference value: 0%); assay type: functional; conditions: 96 h, time 4 day
[2] = system: Plasmodium berghei; experiment: Antimalarial activity against Plasmodium berghei NK65 infected in ICR mouse assessed as animal mean survival days at 58.2 mg/kg, po qd for 4 days (reference value: 6.2 +/-0.5 day); assay type: functional; conditions: time 4 day
[3] = Selectivity index, ratio of IC50 for cytotoxicity against rat L6 cells to IC50 for antimalarial activity against Plasmodium falciparum NF54; assay type: toxicity, cell-based; conditions: read-out: Ratio IC50
Outline: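 SI calculated as L6 cytotoxicity IC50 divided by P. falciparum NF54 IC50, both measured in parallel in vitro assays.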

[4] = system: Plasmodium berghei; experiment: Antimalarial activity against Plasmodium berghei NK65 infected in ICR mouse assessed as reduction in parasitemia at 50 mg/kg, po qd for 4 days by Diff-Quik staining based microscopic method (reference value: 0%); assay type: functional; conditions: 96 h, time 4 day
[5] = system: Plasmodium berghei; experiment: Antimalarial activity against Plasmodium berghei NK65 infected in ICR mouse assessed as animal mean survival days at 50 mg/kg, po qd for 4 days (reference value: 6.2 +/- 0.5 day); assay type: functional; conditions: time 4 day
[6] = system: Plasmodium falciparum; experiment: Antimalarial activity against Plasmodium falciparum NF54 assessed as inhibition of parasite growth incubated for 48 hrs by [3H]hypoxanthine incorporation assay based liquid scintillation counting method; assay type: functional, organism-based
Outline: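 ³H-hypoxanthine incorporation against erythrocytic P. falciparum NF54 (drug-sensitive). Culture in hypoxanthine-free RPMI 1640 with HEPES, NaHCO3, neomycin and Albumax, on human A+ red cells at 2.5% hematocrit, 0.3% parasitemia. Eleven 3-fold dilutions spanning 100 to 0.002 µg/mL. 37 °C in 4% CO2/3% O2/93% N2. Label (0.5 µCi) added after 48 h, then a further 24 h. Scintillation counting. IC50 from 4-parameter logistic fit, average of two independent determinations.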

[7] = system: L6; experiment: Cytotoxicity against rat L6 cells assessed as reduction in cell viability incubated for 70 hrs by resazurin dye based fluorescence assay; conditions: L6, 70 h
Outline: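 L6 rat skeletal myoblasts seeded at 4000 cells/well in RPMI 1640 with 1% L-glutamine and 10% FBS. Eleven 3-fold drug dilutions (100 to 0.002 µg/mL) added 24 h after seeding, then 70 h incubation. Resazurin added for 2 h. Fluorescence read at ex 536/em 588 nm. IC50 from 4-parameter logistic fit, average of two independent determinations.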

[8] = system: Plasmodium berghei; experiment: Antimalarial activity against Plasmodium berghei NK65 infected in ICR mouse assessed as parasitemia at 50 mg/kg, po qd for 4 days by Diff-Quik staining based microscopic method (reference value: 28.4 +/- 10.2%); assay type: functional; conditions: time 4 day
[9] = system: Plasmodium berghei; experiment: Antimalarial activity against Plasmodium berghei NK65 infected in ICR mouse assessed as reduction in parasitemia at 66.3 mg/kg, po qd for 4 days by Diff-Quik staining based microscopic method (reference value: 0%); assay type: functional; conditions: 96 h, time 4 day
[10] = system: Plasmodium berghei; experiment: Antimalarial activity against Plasmodium berghei NK65 infected in ICR mouse assessed as animal mean survival days at 66.3 mg/kg, po qd for 4 days (reference value: 6.2 day); assay type: functional; conditions: time 4 day
[11] = system: Plasmodium berghei; experiment: Antimalarial activity against Plasmodium berghei NK65 infected in po dosed ICR mouse assessed as increase in mean survival days for administered for 4 days; assay type: functional, organism-based; conditions: dose 50-100 mg/kg, time 4.0 day
Outline: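 Female ICR mice (25–27 g) infected via tail vein with 2×10^7 P. berghei NK65 parasitized RBC. Oral dosing in 0.5% methyl cellulose at 4 h post-infection, then days 1–3. Survival days recorded and mean survival days compared with vehicle controls. Student's t-test and Kaplan-Meier analysis applied. Mice without parasitemia at day 30 counted as cured.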

[12] = system: Plasmodium berghei; experiment: Antimalarial activity against Plasmodium berghei NK65 infected in ICR mouse assessed as reduction in parasitemia at 115 mg/kg, po qd for 4 days by Diff-Quik staining based microscopic method (reference value: 0%); assay type: functional; conditions: 96 h, time 4 day
[13] = system: Plasmodium berghei; experiment: Antimalarial activity against Plasmodium berghei NK65 infected in ICR mouse assessed as reduction in parasitemia at 57.5 mg/kg, po qd for 4 days by Diff-Quik staining based microscopic method (reference value: 0%); assay type: functional; conditions: 96 h, time 4 day
[14] = system: Plasmodium berghei; experiment: Antimalarial activity against Plasmodium berghei NK65 infected in ICR mouse assessed as animal mean survival days at 57.5 mg/kg, po qd for 4 days (reference value: 6.2 +/-0.5 day); assay type: functional; conditions: time 4 day
[15] = system: Plasmodium berghei; experiment: Antimalarial activity against Plasmodium berghei NK65 infected in ICR mouse assessed as parasitemia at 115 mg/kg, po qd for 4 days by Diff-Quik staining based microscopic method (reference value: 28.4 +/- 10.2%); assay type: functional; conditions: time 4 day
[16] = system: Plasmodium berghei; experiment: Antimalarial activity against Plasmodium berghei NK65 infected in ICR mouse assessed as parasitemia at 57.5 mg/kg, po qd for 4 days by Diff-Quik staining based microscopic method (reference value: 28.4 +/- 10.2%); assay type: functional; conditions: time 4 day
[17] = system: Plasmodium berghei; experiment: Antimalarial activity against Plasmodium berghei NK65 infected in ICR mouse assessed as animal mean survival days at 115 mg/kg, po qd for 4 days (reference value: 6.2 +/- 0.5 day); assay type: functional; conditions: time 4 day
[18] = system: Plasmodium berghei; experiment: Antimalarial activity against Plasmodium berghei NK65 infected in ICR mouse assessed as animal mean survival days at 57.2 mg/kg, po qd for 4 days (reference value: 6.2 +/- 0.5 day); assay type: functional; conditions: time 4 day
[19] = system: Plasmodium berghei; experiment: Antimalarial activity against Plasmodium berghei NK65 infected in ICR mouse assessed as reduction in parasitemia at 57.2 mg/kg, po qd for 4 days by Diff-Quik staining based microscopic method (reference value: 0%); assay type: functional; conditions: 96 h, time 4 day
[20] = system: Plasmodium berghei; experiment: Antimalarial activity against Plasmodium berghei NK65 infected in ICR mouse assessed as parasitemia at 57.2 mg/kg, po qd for 4 days by Diff-Quik staining based microscopic method (reference value: 28.4 +/- 10.2%); assay type: functional; conditions: time 4 day
[21] = system: Plasmodium berghei; experiment: Antimalarial activity against Plasmodium berghei NK65 infected in ICR mouse assessed as animal mean survival days at 114.4 mg/kg, po qd for 4 days (reference value: 6.2 +/- 0.5 day); assay type: functional; conditions: time 4 day
[22] = system: Plasmodium berghei; experiment: Antimalarial activity against Plasmodium berghei NK65 infected in ICR mouse assessed as parasitemia at 114.4 mg/kg, po qd for 4 days by Diff-Quik staining based microscopic method (reference value: 28.4 +/- 10.2%); assay type: functional; conditions: time 4 day
[23] = system: Plasmodium berghei; experiment: Antimalarial activity against Plasmodium berghei NK65 infected in ICR mouse assessed as reduction in parasitemia at 114.4 mg/kg, po qd for 4 days by Diff-Quik staining based microscopic method (reference value: 0%); assay type: functional; conditions: 96 h, time 4 day
[24] = system: Plasmodium berghei; experiment: Antimalarial activity against Plasmodium berghei NK65 infected in ICR mouse assessed as reduction in parasitemia at 59 mg/kg, po qd for 4 days by Diff-Quik staining based microscopic method (reference value: 0%); assay type: functional; conditions: 96 h, time 4 day
[25] = system: Plasmodium berghei; experiment: Antimalarial activity against Plasmodium berghei NK65 infected in ICR mouse assessed as animal mean survival days at 59 mg/kg, po qd for 4 days (reference value: 6.2 day); assay type: functional; conditions: time 4 day
[26] = system: Plasmodium berghei; experiment: Antimalarial activity against Plasmodium berghei NK65 infected in ICR mouse assessed as reduction in parasitemia at 58.4 mg/kg, po qd for 4 days by Diff-Quik staining based microscopic method (reference value: 0%); assay type: functional; conditions: 96 h, time 4 day
[27] = system: Plasmodium berghei; experiment: Antimalarial activity against Plasmodium berghei NK65 infected in ICR mouse assessed as animal mean survival days at 58.4 mg/kg, po qd for 4 days (reference value: 6.2 day); assay type: functional; conditions: time 4 day
[28] = system: Plasmodium berghei; experiment: Antimalarial activity against Plasmodium berghei NK65 infected in ICR mouse assessed as animal mean survival days at 63.7 mg/kg, po qd for 4 days (reference value: 6.2 day); assay type: functional; conditions: time 4 day
[29] = system: Plasmodium berghei; experiment: Antimalarial activity against Plasmodium berghei NK65 infected in ICR mouse assessed as reduction in parasitemia at 63.7 mg/kg, po qd for 4 days by Diff-Quik staining based microscopic method (reference value: 0%); assay type: functional; conditions: 96 h, time 4 day
[30] = system: Plasmodium berghei; experiment: Antimalarial activity against Plasmodium berghei NK65 infected in ICR mouse assessed as animal mean survival days at 57 mg/kg, po qd for 4 days (reference value: 6.2 day); assay type: functional; conditions: time 4 day
[31] = system: Plasmodium berghei; experiment: Antimalarial activity against Plasmodium berghei NK65 infected in ICR mouse assessed as reduction in parasitemia at 57 mg/kg, po qd for 4 days by Diff-Quik staining based microscopic method (reference value: 0%); assay type: functional; conditions: 96 h, time 4 day

SMILES: COc1cc2nc(Nc3ccncc3)nc(NC(C)C)c2cc1OC.Cl.Cl
- inhibition in vivo at 58.2 mg/kg [1]: 39.5%
- MSD [2]: 8.3 days

SMILES: COc1cc2nc(N3CCCC3)nc(NC(C)c3ccccc3)c2cc1OC (configuration not stated) [listing 1 of 2 here]
- selectivity ratio [3]: 481
- inhibition in vivo at 50 mg/kg [4]: 90.4%
- MSD [5]: 19.8 days
- IC50 [6]: 0.01 µM
- IC50 [7]: 4.81 µM
- Activity [8]: 2.5%

SMILES: COc1cc2nc(Nc3ccncc3)nc(NCc3cccnc3)c2cc1OC.Cl.Cl
- inhibition in vivo at 66.3 mg/kg [9]: 27.1%
- MSD [10]: 8.7 days

SMILES: COc1cc2nc(N3CCCC3)nc(NC(C)c3ccccc3)c2cc1OC (configuration not stated) [listing 2 of 2 here]
- Activity [11]: Dose dependent effect

SMILES: COc1cc2nc(N3CCCC3)nc(Nc3ccccc3C)c2cc1OC.Cl
- inhibition in vivo at 115 mg/kg [12]: 63.8%
- inhibition in vivo at 57.5 mg/kg [13]: 53.9%
- MSD [14]: 7 days
- Activity [15]: 11.6%
- Activity [16]: 14.7%
- MSD [17]: 14.5 days

SMILES: COc1cc2nc(N3CCCC3)nc(Nc3ccccc3C)c2cc1OC
- selectivity ratio [3]: 257
- inhibition in vivo at 50 mg/kg [4]: 26.8%
- MSD [5]: 6.8 days
- IC50 [6]: 0.0329 µM
- IC50 [7]: 8.46 µM
- Activity [8]: 23.4%

SMILES: COc1cc2nc(N3CCCC3)nc(NC(C)c3ccccc3)c2cc1OC.Cl (configuration not stated)
- MSD [18]: 12 days
- inhibition in vivo at 57.2 mg/kg [19]: 92.1%
- Activity [20]: 2%
- MSD [21]: 28.2 days
- Activity [22]: 0%
- inhibition in vivo at 114.4 mg/kg [23]: > 99%

SMILES: COc1cc2nc(N3CCCC3)nc(NCc3cccnc3)c2cc1OC.Cl
- inhibition in vivo at 59 mg/kg [24]: 80.3%
- MSD [25]: 8 days

SMILES: CCNc1nc(Nc2ccncc2)nc2cc(OC)c(OC)cc12.Cl
- inhibition in vivo at 58.4 mg/kg [26]: 1%
- MSD [27]: 7 days

SMILES: COc1cc2nc(Nc3ccncc3)nc(NC(C)c3ccccc3)c2cc1OC.Cl.Cl (configuration not stated)
- MSD [28]: 8.3 days
- inhibition in vivo at 63.7 mg/kg [29]: 6.6%

SMILES: CCCCCCCCNc1nc(N2CCCC2)nc2cc(OC)c(OC)cc12.Cl
- MSD [30]: 6.7 days
- inhibition in vivo at 57 mg/kg [31]: 48.8%
